Data published in ChEMBL document CHEMBL1811829, “Discovery of selective indole-based prostaglandin D₂ receptor antagonist” (Bioorg Med Chem, 2011).

Assays:
Prostacyclin receptor = Prostacyclin receptor (Homo sapiens, UniProt P43119); experiment: Displacement of [3H]-Iloprost from human IP receptor expressed in CHO cells after 30 mins by liquid scintillation counting; assay type: cell-based
Procedure, shortened: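 Membranes from CHO cells expressing hIP were incubated with 5.0 nM [³H]Iloprost and compounds at various concentrations. Buffer was 50 mM Tris–HCl pH 7.5 with 1 mM EDTA and 10 mM MgCl₂, for 30 min at room temperature. Samples were filtered on GF/B, washed with 10 mM Tris–HCl/100 mM NaCl pH 7.5, dried 60 min at 60 °C and scintillation counted.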

Thromboxane A2 receptor = target: T1, Thromboxane A2 receptor (Homo sapiens, UniProt P21731); experiment: Displacement of [3H]-SQ29548 from human TP receptor expressed in CHO cells after 30 mins by liquid scintillation counting; assay type: cell-based
T1 sequence (P21731 whole entry): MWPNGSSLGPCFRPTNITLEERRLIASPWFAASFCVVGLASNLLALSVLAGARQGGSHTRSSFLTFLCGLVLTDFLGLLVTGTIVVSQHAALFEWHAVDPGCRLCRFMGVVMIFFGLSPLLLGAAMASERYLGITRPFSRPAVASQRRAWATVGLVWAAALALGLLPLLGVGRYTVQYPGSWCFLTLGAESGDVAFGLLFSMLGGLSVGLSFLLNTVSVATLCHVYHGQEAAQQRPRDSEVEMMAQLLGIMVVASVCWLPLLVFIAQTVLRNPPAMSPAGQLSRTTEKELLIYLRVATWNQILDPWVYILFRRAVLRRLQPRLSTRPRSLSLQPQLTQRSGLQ
Procedure, shortened: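 Membranes from CHO cells expressing hTP were incubated with 5.0 nM [³H]-SQ29548 and compounds at various concentrations. Buffer was 10 mM Tris–HCl pH 7.5 with 100 mM NaCl, for 30 min at room temperature. Samples were filtered on GF/B, washed with the same buffer, dried 60 min at 60 °C and scintillation counted. Nonspecific binding was set with excess unlabeled SQ29548.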

[1] = target: Prostaglandin F2-alpha receptor (Mus musculus, UniProt P43117); experiment: Displacement of [3H]-PGF2-alpha from mouse FP receptor expressed in CHO cells after 60 mins by liquid scintillation counting; assay type: cell-based
Sequence of Prostaglandin F2-alpha receptor (P43117 whole entry): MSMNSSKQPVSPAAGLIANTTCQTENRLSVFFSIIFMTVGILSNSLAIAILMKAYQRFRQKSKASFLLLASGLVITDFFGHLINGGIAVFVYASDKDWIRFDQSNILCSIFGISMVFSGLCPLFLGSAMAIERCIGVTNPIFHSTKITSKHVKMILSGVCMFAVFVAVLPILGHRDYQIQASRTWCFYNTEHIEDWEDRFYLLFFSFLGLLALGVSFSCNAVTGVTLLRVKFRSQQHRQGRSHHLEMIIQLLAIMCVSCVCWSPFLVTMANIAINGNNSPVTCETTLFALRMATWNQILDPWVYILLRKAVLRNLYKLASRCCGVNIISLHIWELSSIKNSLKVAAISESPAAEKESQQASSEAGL
Procedure, shortened: (§1)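 Membranes from CHO cells stably expressing mEP1, mEP2, mEP3a, mEP4 or mFP were used. The radioligand was 2.5 nM [³H]PGE₂ for EP receptors and 2.5 nM [³H]PGF2α for FP. Buffer was 10 mM KH₂PO₄–KOH pH 6.0 with 1 mM EDTA, 10 mM MgCl₂ and 100 mM NaCl. Incubation was at room temperature, 20 min for mEP1 and 60 min for the others. Samples were filtered on GF/B, washed with phosphate/NaCl pH 6.0, dried 60 min at 60 °C and scintillation counted.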

[2] = target: Prostaglandin E2 receptor EP4 subtype (Mus musculus, UniProt P32240); experiment: Displacement of [3H]-PGE2 from mouse EP4 receptor expressed in CHO cells after 60 mins by liquid scintillation counting; assay type: cell-based; procedure, shortened: as §1
Sequence of Prostaglandin E2 receptor EP4 subtype (P32240 whole entry): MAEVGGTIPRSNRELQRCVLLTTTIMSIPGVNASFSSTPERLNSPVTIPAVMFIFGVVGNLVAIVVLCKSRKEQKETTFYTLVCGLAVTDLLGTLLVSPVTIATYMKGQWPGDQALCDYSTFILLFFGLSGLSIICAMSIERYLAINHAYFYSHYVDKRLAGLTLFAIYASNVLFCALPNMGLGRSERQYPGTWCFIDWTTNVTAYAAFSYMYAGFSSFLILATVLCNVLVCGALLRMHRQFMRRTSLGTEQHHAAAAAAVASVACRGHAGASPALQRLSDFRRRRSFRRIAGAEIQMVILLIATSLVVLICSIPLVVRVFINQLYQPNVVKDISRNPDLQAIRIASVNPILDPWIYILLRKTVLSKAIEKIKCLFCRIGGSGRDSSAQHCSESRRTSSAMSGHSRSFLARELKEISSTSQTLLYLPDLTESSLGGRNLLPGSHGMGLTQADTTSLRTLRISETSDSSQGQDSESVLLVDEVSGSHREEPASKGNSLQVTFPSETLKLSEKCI

[3] = target: T2, Prostaglandin E2 receptor EP3 subtype (Mus musculus, UniProt P30557); experiment: Displacement of [3H]-PGE2 from mouse EP3 receptor expressed in CHO cells after 60 mins by liquid scintillation counting; assay type: cell-based; procedure, shortened: as §1
T2 sequence (P30557 whole entry): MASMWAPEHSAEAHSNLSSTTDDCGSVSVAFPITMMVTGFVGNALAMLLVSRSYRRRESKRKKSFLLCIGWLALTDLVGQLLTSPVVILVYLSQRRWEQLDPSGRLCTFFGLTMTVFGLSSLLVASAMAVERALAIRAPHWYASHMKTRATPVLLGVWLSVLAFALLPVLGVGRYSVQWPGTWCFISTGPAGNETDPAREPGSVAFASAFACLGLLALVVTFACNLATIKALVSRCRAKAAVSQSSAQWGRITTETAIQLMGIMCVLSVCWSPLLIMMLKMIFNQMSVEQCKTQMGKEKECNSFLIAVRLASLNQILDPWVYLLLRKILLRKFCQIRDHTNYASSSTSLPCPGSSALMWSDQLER

[4] = target: T3, Prostaglandin E2 receptor EP1 subtype (Mus musculus, UniProt P35375); experiment: Displacement of [3H]-PGE2 from mouse EP1 receptor expressed in CHO cells after 20 mins by liquid scintillation counting; assay type: cell-based; procedure, shortened: as §1
T3 sequence (P35375 whole entry): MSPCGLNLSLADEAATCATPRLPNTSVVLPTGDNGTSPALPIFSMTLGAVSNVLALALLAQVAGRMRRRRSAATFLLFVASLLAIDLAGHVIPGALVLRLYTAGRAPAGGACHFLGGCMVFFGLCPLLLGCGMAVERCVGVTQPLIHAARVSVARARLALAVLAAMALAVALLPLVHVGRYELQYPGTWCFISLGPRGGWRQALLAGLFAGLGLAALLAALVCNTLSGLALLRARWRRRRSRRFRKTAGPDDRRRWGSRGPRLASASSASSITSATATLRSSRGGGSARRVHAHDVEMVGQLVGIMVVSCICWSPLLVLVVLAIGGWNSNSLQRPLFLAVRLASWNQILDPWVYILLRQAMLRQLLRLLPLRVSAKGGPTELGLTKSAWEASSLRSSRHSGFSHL

[5] = target: T4, Prostaglandin D2 receptor (Mus musculus, UniProt P70263); experiment: Displacement of [3H]-PGD2 from mouse DP receptor expressed in CHO cells after 20 mins by liquid scintillation counting; assay type: cell-based
T4 sequence (P70263 whole entry): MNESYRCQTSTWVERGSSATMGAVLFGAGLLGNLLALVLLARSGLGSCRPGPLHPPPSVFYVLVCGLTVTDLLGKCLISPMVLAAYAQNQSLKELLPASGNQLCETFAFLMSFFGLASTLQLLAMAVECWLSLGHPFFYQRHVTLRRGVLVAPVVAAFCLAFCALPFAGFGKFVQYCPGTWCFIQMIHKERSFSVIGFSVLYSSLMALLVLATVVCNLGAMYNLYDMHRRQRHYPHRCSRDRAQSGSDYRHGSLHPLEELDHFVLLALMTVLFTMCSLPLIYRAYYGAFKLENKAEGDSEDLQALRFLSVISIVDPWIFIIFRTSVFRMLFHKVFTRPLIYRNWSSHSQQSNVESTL
Procedure, shortened: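 Membranes from CHO cells stably expressing mDP were incubated with 2.5 nM [³H]PGD₂ and compounds at various concentrations. Buffer was 25 mM HEPES–NaOH pH 7.4 with 1 mM EDTA, 5 mM MgCl₂ and 10 mM MnCl₂, for 20 min at room temperature. Samples were filtered on GF/B and washed with Tris–HCl pH 7.4, NaCl, 0.01% BSA. Filters were dried 60 min at 60 °C and read by scintillation counting. Nonspecific binding was set with excess unlabeled PGD₂.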

[6] = target: Prostaglandin E2 receptor EP2 subtype (Mus musculus, UniProt Q62053); experiment: Displacement of [3H]-PGE2 from mouse EP2 receptor expressed in CHO cells after 60 mins by liquid scintillation counting; assay type: cell-based; procedure, shortened: as §1
Sequence of Prostaglandin E2 receptor EP2 subtype (Q62053 whole entry): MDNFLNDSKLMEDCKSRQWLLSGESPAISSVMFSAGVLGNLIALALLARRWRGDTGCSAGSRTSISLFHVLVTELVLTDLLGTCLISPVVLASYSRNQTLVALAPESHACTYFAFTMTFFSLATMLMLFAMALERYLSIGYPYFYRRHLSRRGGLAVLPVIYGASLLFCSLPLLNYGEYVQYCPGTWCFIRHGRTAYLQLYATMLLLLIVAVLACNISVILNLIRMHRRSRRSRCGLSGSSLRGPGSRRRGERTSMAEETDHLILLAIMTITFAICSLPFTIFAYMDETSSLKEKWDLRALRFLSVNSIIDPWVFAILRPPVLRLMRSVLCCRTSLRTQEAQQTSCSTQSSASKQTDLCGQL

[7] = target: T4, Prostaglandin D2 receptor; experiment: Antagonist activity at mouse DP receptor expressed in CHO cells assessed as inhibition of PGD2-induced cAMP accumulation after 10 mins by enzyme immunoassay in the presence of 0.1% BSA; assay type: functional, cell-based
Procedure, shortened: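 CHO cells stably expressing mDP were seeded at 1 × 10⁵ cells/well and grown 2 days. They were preincubated about 10 min at 37 °C in MEM with Diclofenac, then given assay medium (MEM, 0.1% BSA, 1 mM IBMX, Diclofenac). Test compound at various concentrations plus 10 nM PGD₂ was added for 10 min at 37 °C. The reaction was stopped with ice-cold 10% TCA and TCA was extracted. cAMP was measured by EIA. IC50 came from cAMP relative to the PGD₂-only maximum.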

Sequence of Prostacyclin receptor (P43119 whole entry): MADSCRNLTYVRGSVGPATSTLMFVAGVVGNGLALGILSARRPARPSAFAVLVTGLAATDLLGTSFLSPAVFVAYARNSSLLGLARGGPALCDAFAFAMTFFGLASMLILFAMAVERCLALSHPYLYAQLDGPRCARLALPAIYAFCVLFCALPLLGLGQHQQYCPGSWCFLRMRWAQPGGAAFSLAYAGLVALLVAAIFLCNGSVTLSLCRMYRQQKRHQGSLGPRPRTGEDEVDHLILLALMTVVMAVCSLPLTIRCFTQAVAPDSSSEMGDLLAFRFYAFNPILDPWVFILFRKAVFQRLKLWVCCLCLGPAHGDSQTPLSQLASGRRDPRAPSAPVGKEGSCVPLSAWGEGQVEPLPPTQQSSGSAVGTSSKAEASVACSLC

SMILES	Ki (Prostacyclin receptor)	Ki (Thromboxane A2 receptor)	Ki [1]	Ki [2]	Ki [3]	Ki [4]	Ki [5]	Ki [6]	IC50 [7]
Cc1c(CC(=O)O)c2ccccc2n1C(=O)c1ccc(OC[C@@H]2CN(C)c3ccccc3O2)cc1	200 nM	> 10000 nM	2100 nM	> 10000 nM	1700 nM	> 10000 nM	7.7 nM	210 nM	
Cc1ccc2c(c1)c(CC(=O)O)c(C)n2C(=O)c1ccc(OC[C@@H]2CN(C)c3ccccc3O2)cc1	1100 nM	> 10000 nM	1700 nM	3600 nM	2800 nM	5200 nM	28 nM	340 nM	4.3 nM
Cc1c(CC(=O)O)c2cc(Cl)ccc2n1C(=O)c1ccc(OC[C@@H]2CN(C)c3ccccc3O2)cc1	49 nM		2200 nM	> 10000 nM	> 10000 nM	> 10000 nM	29 nM	330 nM	3.1 nM
Cc1c(CC(=O)O)c2cc(F)ccc2n1C(=O)c1ccc(OC[C@@H]2CN(C)c3ccccc3O2)cc1	320 nM	> 10000 nM	1700 nM	> 10000 nM	1900 nM	> 10000 nM	5.7 nM	250 nM	1.8 nM
COc1ccc2c(c1)c(CC(=O)O)c(C)n2C(=O)c1ccc(OC[C@@H]2CN(C)c3ccccc3O2)cc1	1000 nM			3000 nM	2500 nM	> 10000 nM	9.9 nM	310 nM	
Cc1c(CC(=O)O)c2ccccc2n1C(=O)c1ccc(OC[C@@H]2CN(C)c3ccccc3O2)cc1F	110 nM						3.8 nM		2.5 nM
Cc1cc(C(=O)n2c(C)c(CC(=O)O)c3ccccc32)ccc1OC[C@@H]1CN(C)c2ccccc2O1	72 nM						140 nM		
Cc1c(CC(=O)O)c2ccccc2n1C(=O)c1ccc(OC[C@@H]2CN(C)c3ccccc3O2)c(Cl)c1	91 nM						380 nM		
Cc1c(CC(=O)O)c2ccccc2n1C(=O)c1ccc(OC[C@@H]2CN(C)c3ccccc3O2)c(F)c1	210 nM						240 nM		
COc1cc(C(=O)n2c(C)c(CC(=O)O)c3ccccc32)ccc1OC[C@@H]1CN(C)c2ccccc2O1	430 nM						340 nM		
Cc1c(OC[C@@H]2CN(C)c3ccccc3O2)ccc(C(=O)n2c(C)c(CC(=O)O)c3ccccc32)c1C	98 nM						380 nM		
Cc1cc(C(=O)n2c(C)c(CC(=O)O)c3ccccc32)c(C)cc1OC[C@@H]1CN(C)c2ccccc2O1	94 nM						360 nM		
Cc1cc(OC[C@@H]2CN(C)c3ccccc3O2)ccc1C(=O)n1c(C)c(CC(=O)O)c2cc(F)ccc21	130 nM						2.7 nM		3.2 nM
Cc1c(CC(=O)O)c2cc(F)ccc2n1C(=O)c1ccc(OC[C@@H]2CN(C)c3ccccc3O2)cc1F	320 nM						3.8 nM		0.7 nM
Cc1cc(C(=O)n2c(C)c(CC(=O)O)c3cc(F)ccc32)ccc1OC[C@@H]1CN(C)c2ccccc2O1	160 nM						59 nM		42 nM
COc1cc(C(=O)n2c(C)c(CC(=O)O)c3cc(F)ccc32)ccc1OC[C@@H]1CN(C)c2ccccc2O1	1500 nM								68 nM
Cc1c(OC[C@@H]2CN(C)c3ccccc3O2)ccc(C(=O)n2c(C)c(CC(=O)O)c3cc(F)ccc32)c1C	230 nM								32 nM
Cc1cc(C(=O)n2c(C)c(CC(=O)O)c3cc(F)ccc32)c(C)cc1OC[C@@H]1CN(C)c2ccccc2O1	93 nM						14 nM		2.8 nM
Cc1cc(OC[C@@H]2COc3ccccc3O2)ccc1C(=O)n1c(C)c(CC(=O)O)c2ccccc21	570 nM						22 nM		3.8 nM
Cc1cc(OC[C@@H]2COc3ccccc32)ccc1C(=O)n1c(C)c(CC(=O)O)c2ccccc21	2100 nM						43 nM		72 nM
Cc1cc(OC[C@@H]2Cc3ccccc3O2)ccc1C(=O)n1c(C)c(CC(=O)O)c2ccccc21	280 nM						7.1 nM		7 nM
Cc1cc(OCC2Oc3ccccc3O2)ccc1C(=O)n1c(C)c(CC(=O)O)c2ccccc21	3000 nM								43 nM
Cc1cc(OCC2Cc3ccccc3N2C)ccc1C(=O)n1c(C)c(CC(=O)O)c2ccccc21 (stereo not given)	> 10000 nM								6.2 nM
CCN1c2ccccc2CC1COc1ccc(C(=O)n2c(C)c(CC(=O)O)c3ccccc32)c(C)c1 (stereo not given)	5100 nM						22 nM		3.1 nM
Cc1cc(OC[C@@H]2COc3ccc(F)cc32)ccc1C(=O)n1c(C)c(CC(=O)O)c2ccccc21	520 nM						5.4 nM		1.8 nM
COc1ccc2c(c1)c(CC(=O)O)c(C)n2C(=O)c1ccc(Cl)cc1 [INDOMETHACIN]				> 10000 nM	> 10000 nM	> 10000 nM	> 10000 nM	> 10000 nM	
